Data set [1] addresses T1, Human immunodeficiency virus type 1 integrase (Human immunodeficiency virus 1, UniProt Q7ZJM1). Nature of the data set: Inhibition of HIV1 recombinant integrase strand transfer activity using [32P]-labeled oligonucleotide a substrate after 30 mins by electrophoretic analysis. The method in brief: (§1)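 Gel-based IN assay run in vitro with Mg2+ as cofactor. IC50 values were determined separately for the 3'-processing and strand transfer reactions.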

Data set [2] is described as follows: Selectivity index, ratio of CC50 for human HOS cells to EC50 for HIV1 expressing wild type integrase. Format: toxicity, cell-based. The note with it: read-out: Ratio CC50/EC50.
In data set [3] the test system is Human immunodeficiency virus 1. Nature of the data set: Ratio of EC50 for HIV1 expressing integrase Y143R mutant to EC50 for HIV1 expressing wild type integrase. Format: functional.
The test system of data set [4] is Human immunodeficiency virus 1. Nature of the data set: Antiviral activity against HIV1 expressing wild type integrase infected in HOS cells. Format: functional, organism-based. The following applies: Human immunodeficiency virus 1, HOS. An outline of the steps: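 HOS cells infected with a lentiviral vector carrying wild-type IN; EC50 from the infected cells.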

The next data set concerns HOS. Nature of the data set: Cytotoxicity against human HOS cells assessed as reduction in ATP level. Format: cell-based.
In data set [5] the target is T1, Human immunodeficiency virus type 1 integrase. Nature of the data set: Inhibition of HIV1 recombinant integrase 3' processing activity using [32P]-labeled oligonucleotide a substrate after 30 mins by electrophoretic analysis. An outline of the steps: as §1

T1 sequence (Q7ZJM1 whole entry): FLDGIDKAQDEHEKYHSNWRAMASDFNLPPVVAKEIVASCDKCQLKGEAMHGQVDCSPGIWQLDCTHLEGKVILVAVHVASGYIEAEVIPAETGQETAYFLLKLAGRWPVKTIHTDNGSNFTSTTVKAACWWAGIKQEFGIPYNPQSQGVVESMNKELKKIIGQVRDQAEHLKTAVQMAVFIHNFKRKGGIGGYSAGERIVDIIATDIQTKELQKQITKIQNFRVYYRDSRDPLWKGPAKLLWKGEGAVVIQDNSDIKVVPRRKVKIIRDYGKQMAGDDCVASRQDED

Consider `CN1CCN(S(=O)(=O)c2cc(O)c(O)c3c2CN(Cc2ccc(F)c(Cl)c2)C3=O)CC1`, for which the IC50 – broadly, the concentration needed to halve the response being measured – stood at 0.4 µM in data set [1] and 23 µM in data set [5]. For the same compound, the selectivity ratio in data set [2] was 144. Also, the “Ratio EC50” value in data set [3] turned out to be 1. Further, the half-maximal effective concentration (EC50) – broadly, the concentration needed to bring the measured effect to its halfway point – in data set [4] turned out to be 0.043 µM. Besides, in the data set with HOS, the CC50 (commonly the concentration that lowers cell viability or growth by half) amounted to 6.2 µM.
Turning to `CN(C)S(=O)(=O)c1c(O)c(O)c(O)c2c1CN(Cc1ccc(F)c(Cl)c1)C2=O`, the IC50 stood at 0.26 µM in data set [1] and 7.6 µM in data set [5]. The selectivity ratio in data set [2] worked out at 29. Besides, the “Ratio EC50” value in data set [3] is 2. For the same compound, the EC50 in data set [4] was 0.159 µM. Besides, the CC50 with HOS was 4.6 µM.
Turning to `O=C1c2c(O)c(O)cc(S(=O)(=O)NCCN3CCNCC3)c2CN1Cc1ccc(F)c(Cl)c1`, the IC50 amounted to 0.31 µM in data set [1] and 19.3 µM in data set [5].
`O=C(O)CNS(=O)(=O)c1cc(O)c(O)c2c1CN(Cc1ccc(F)c(Cl)c1)C2=O`: the results for the IC50 in data set [1] and in data set [5] were 0.08 µM and 11.7 µM, respectively. Further, the selectivity ratio in data set [2] stood at 115. In data set [3], the “Ratio EC50” value was 3. The compound further came in with an EC50 in data set [4] of 0.929 µM. Besides, in the data set with HOS, the half-maximal cytotoxic concentration (CC50) was 107 µM.
With `Cc1c(O)c(O)c2c(c1S(=O)(=O)N(C)C)CN(Cc1ccc(F)c(Cl)c1)C2=O`, the 50% inhibitory concentration (IC50) in data set [1] is 2.8 µM; in data set [5] it was 49.7 µM. In data set [2], the selectivity ratio is 20. Moreover, the “Ratio EC50” value in data set [3] was found to be 2. Besides, the 50% effective concentration (EC50) in data set [4] came to 0.322 µM. In addition, in the data set on HOS, the 50% cytotoxic concentration (CC50) came out at 6.3 µM.
For the compound `CCCCc1c(O)c(O)c2c(c1S(=O)(=O)N(C)C)CN(Cc1ccc(F)c(Cl)c1)C2=O`, the IC50 was 2.3 µM in data set [1] and over 111 µM in data set [5]. Moreover, the selectivity ratio in data set [2] was 2. Also, the “Ratio EC50” value in data set [3] worked out at 1. Moreover, the half-maximal effective concentration (EC50) in data set [4] was 3.8 µM. Further, the CC50 with HOS was determined as 7 µM.
Turning to `CC(C)c1c(O)c(O)c2c(c1S(=O)(=O)N(C)C)CN(Cc1ccc(F)c(Cl)c1)C2=O`, the values for the concentration for half-maximal inhibition (IC50) in data set [1] and in data set [5] were 0.19 µM and over 111 µM, respectively. Moreover, the selectivity ratio in data set [2] was 3. The same compound showed a concentration giving a half-maximal response (EC50) in data set [4] of 3.6 µM. Moreover, the CC50 with HOS worked out at 12.1 µM.
For the compound `O=C1c2c(cc(O)c(O)c2O)CN1Cc1ccc(F)c(Cl)c1`, the results for the concentration for half-maximal inhibition (IC50) in data set [1] and in data set [5] were 1.5 µM and 36 µM, respectively.
On to `CN(CC(=O)O)S(=O)(=O)c1cc(O)c(O)c2c1CN(Cc1ccc(F)c(Cl)c1)C2=O`, for which the IC50 in data set [1] came to 0.058 µM; in data set [5] it was 6.9 µM. The selectivity ratio in data set [2] is 680. In data set [3], the “Ratio EC50” value is given as 2. Also, in data set [4], the concentration giving a half-maximal response (EC50) turned out to be 0.14 µM. Besides, the cytotoxic concentration (CC50) in the data set with HOS worked out at 95.2 µM.
Regarding `O=C1c2c(O)c(O)cc(S(=O)(=O)N3CCOCC3)c2CN1Cc1ccc(F)c(Cl)c1`, the IC50 came out at 0.047 µM in data set [1] and 6.8 µM in data set [5]. Also, in data set [2], the selectivity ratio stood at 241. The “Ratio EC50” value in data set [3] amounted to 2. The compound further registered a 50% effective concentration (EC50) in data set [4] of 0.022 µM. Also, in the data set on HOS, the CC50 stood at 5.3 µM.
Regarding `CCN(CC)S(=O)(=O)c1cc(O)c(O)c2c1CN(Cc1ccc(F)c(Cl)c1)C2=O`, the IC50 in data set [1] worked out at 0.054 µM; in data set [5], 9.5 µM. Also, the selectivity ratio in data set [2] was 494. Besides, in data set [3], the “Ratio EC50” value is 3. Besides, the EC50 in data set [4] worked out at 0.017 µM. Also, the half-maximal cytotoxic concentration (CC50) in the data set on HOS came to 8.4 µM.
On to `O=C1c2c(O)c(O)cc(S(=O)(=O)NCc3ccccn3)c2CN1Cc1ccc(F)c(Cl)c1`, for which the IC50 in data set [1] amounted to 0.37 µM; in data set [5], 23 µM.
In the case of `O=C1c2c(ccc(O)c2O)CN1Cc1ccc(F)c(Cl)c1`, in data set [2], the selectivity ratio was found to be 12. The “Ratio EC50” value in data set [3] came out at 1. In data set [4], this compound gave a concentration giving a half-maximal response (EC50) of 0.447 µM.
Regarding `CC(C)c1c(O)c(O)c2c(c1S(=O)(=O)N1CCOCC1)CN(Cc1ccc(F)c(Cl)c1)C2=O`, the figures for the IC50 in data set [1] and in data set [5] were 0.41 µM and over 111 µM, respectively. Moreover, the selectivity ratio in data set [2] turned out to be 2. Also, in data set [3], the “Ratio EC50” value is 4. This compound returned a half-maximal effective concentration (EC50) in data set [4] of 3.4 µM. Besides, the CC50 with HOS turned out to be 5.9 µM.
Turning to `CN(C)S(=O)(=O)c1ccc(-c2cc3c(c(O)c2O)C(=O)N(Cc2ccc(F)c(Cl)c2)C3)cc1`, the figures for the half-maximal inhibitory concentration (IC50) in data set [1] and in data set [5] were 0.4 µM and over 111 µM, respectively.
For `CN(C)CCCNS(=O)(=O)c1cc(O)c(O)c2c1CN(Cc1ccc(F)c(Cl)c1)C2=O` the same measures were 0.24 µM and 15.9 µM.
For `O=C1c2c(cc(-c3ccccc3)c(O)c2O)CN1Cc1ccc(F)c(Cl)c1` the same measures were 0.87 µM and over 111 µM.
The corresponding values for `CC(C)c1cc2c(c(O)c1O)C(=O)N(Cc1ccc(F)c(Cl)c1)C2` are 5.4 µM and over 111 µM.
With `NCCN1CCN(S(=O)(=O)c2cc(O)c(O)c3c2CN(Cc2ccc(F)c(Cl)c2)C3=O)CC1`, the concentration for half-maximal inhibition (IC50) in data set [1] amounted to 0.19 µM; in data set [5], 21.2 µM.
Turning to `CN(C)S(=O)(=O)c1ccc(-c2c(O)c(O)c3c(c2S(=O)(=O)N(C)C)CN(Cc2ccc(F)c(Cl)c2)C3=O)cc1`, the IC50 in data set [1] is 0.25 µM; in data set [5], 35.2 µM. The selectivity ratio in data set [2] was 21. Also, the “Ratio EC50” value in data set [3] was 4. For the same compound, the response in data set [4] was half-maximal at 0.132 µM (EC50). Further, in the data set with HOS, the CC50 amounted to 2.8 µM.
With `CNS(=O)(=O)c1cc(O)c(O)c2c1CN(Cc1ccc(F)c(Cl)c1)C2=O`, the values for the IC50 in data set [1] and in data set [5] were 0.12 µM and 17.5 µM, respectively. For the same compound, the selectivity ratio in data set [2] was 108. The “Ratio EC50” value in data set [3] is on record as 1. The compound also yielded an EC50 in data set [4] of 0.04 µM. The CC50 in the data set on HOS turned out to be 4.3 µM.
Regarding `CCCCc1cc2c(c(O)c1O)C(=O)N(Cc1ccc(F)c(Cl)c1)C2`, the results for the IC50 in data set [1] and in data set [5] were 6.8 µM and over 111 µM, respectively.
As to `O=C1c2c(O)c(O)cc(S(=O)(=O)NCCCBr)c2CN1Cc1ccc(F)c(Cl)c1`, the IC50 in data set [1] was 0.11 µM; in data set [5], 14.7 µM. Moreover, the selectivity ratio in data set [2] came out at 49. Besides, the “Ratio EC50” value in data set [3] came out at 1. In data set [4], this compound returned a concentration giving a half-maximal response (EC50) of 0.093 µM. Moreover, in the data set on HOS, the CC50 is 4.6 µM.
For the compound `O=C1c2c(O)c(O)cc(S(=O)(=O)NCCN3CCOCC3)c2CN1Cc1ccc(F)c(Cl)c1`, the 50% inhibitory concentration (IC50) turned out to be 0.32 µM in data set [1] and 30.2 µM in data set [5].
Consider `Cc1cc2c(c(O)c1O)C(=O)N(Cc1ccc(F)c(Cl)c1)C2`, for which the IC50 in data set [1] was 11.5 µM; in data set [5], over 111 µM.

Values taken from ChEMBL document CHEMBL2203025, “6,7-Dihydroxy-1-oxoisoindoline-4-sulfonamide-containing HIV-1 integrase inhibitors” (Bioorg Med Chem Lett, 2012).
